According to ChEMBL document CHEMBL3585241, “Synthesis and biological evaluation of thiabendazole derivatives as anti-angiogenesis and vascular disrupting agents” (Bioorg Med Chem, 2015):
Activity calls are given as the source filed them. The calls are words filed in the database; no cut-off is given here.

Legend:
Tubulin (Bos taurus) [1] = target: T1, Tubulin (Bos taurus) (UniProt Q6B856+Q862F3); assay: Inhibition of bovine brain tubulin polymerization at 3 uM measured every 5 secs for 0 to 3 mins , 10 secs for 3 to 5 mins, 30 secs for 5 to 10 mins, 60 secs for 10 to 17 mins by spectrophotometric analysis
HUVEC [2] = assay: Cytotoxicity against HUVEC assessed as inhibition of cell proliferation rate at 10 uM after 72 hrs by MTT assay relative to control; assay type: functional; conditions: Homo sapiens
HUVEC [3] = assay: Cytotoxicity against HUVEC assessed as inhibition of cell proliferation rate at 100 uM after 72 hrs by MTT assay relative to control; assay type: functional; conditions: Homo sapiens
A549 [4] = assay: Inhibition of alpha-tubulin formation in human A549 cells at 50 nM after 24 hrs by TRITC/Hoechst 33258 staining-based immunofluorescence microscopic analysis; assay type: cell-based
Tubulin (Bos taurus) [5] = target: T1, Tubulin (Bos taurus); assay: Inhibition of bovine brain tubulin polymerization at 10 uM measured every 5 secs for 0 to 3 mins , 10 secs for 3 to 5 mins, 30 secs for 5 to 10 mins, 60 secs for 10 to 17 mins by spectrophotometric analysis
Tubulin (Bos taurus) [6] = target: T1, Tubulin (Bos taurus); assay: Inhibition of bovine brain tubulin polymerization at 5 uM by spectrophotometric analysis; conditions: TDE = time-dependent effect
Procedure, shortened: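 MAP-rich bovine brain tubulin (2 mg/mL) in 80 mM PIPES pH 6.9, 2 mM MgCl2, 0.5 mM EGTA, 5% glycerol, with DMSO or compound at 5 µM. Polymerization started with 1 mM GTP at 37 °C. Absorbance at 340 nm followed over 17 min (5 s intervals to 3 min, 10 s to 5 min, 30 s to 10 min, 60 s to 17 min).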

HUVEC [7] = assay: Cytotoxicity against HUVEC assessed as inhibition of cell proliferation rate after 72 hrs by MTT assay; assay type: functional, cell-based; conditions: Homo sapiens
Procedure, shortened: (§1)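 Cells seeded at 3.5 × 10^4 cells/mL and cultured 24 h (37 °C, 5% CO2), then exposed to compounds for 72 h. DMSO at 0.5% final served as the vehicle control. IC50 taken from triplicate experiments, reported as mean.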

HCT-116 = assay: Cytotoxicity against human HCT116 cells assessed as inhibition of cell proliferation rate after 72 hrs by MTT assay; assay type: functional, cell-based; conditions: HCT-116, 72 h; procedure, shortened: as §1
HepG2 = assay: Cytotoxicity against human HepG2 cells assessed as inhibition of cell proliferation rate after 72 hrs by MTT assay; assay type: functional, cell-based; conditions: HepG2, 72 h; procedure, shortened: as §1
A549 [8] = assay: Cytotoxicity against human A549 cells assessed as inhibition of cell proliferation rate after 72 hrs by MTT assay; assay type: functional, cell-based; conditions: A549, 72 h; procedure, shortened: as §1
A549 [9] = assay: Inhibition of alpha-tubulin formation in human A549 cells at 250 uM after 24 hrs by TRITC/Hoechst 33258 staining-based immunofluorescence microscopic analysis; assay type: cell-based
HUVEC [10] = assay: Induction of vascular disruption in HUVEC after 16 hrs by inverted microscopic analysis; assay type: functional, cell-based; conditions: Homo sapiens
HUVEC [11] = assay: Antiangiogenic activity in HUVEC assessed as inhibition of tubular structure formation at 0.033 to 0.33 uM after 8 hrs by microscopic analysis; assay type: functional, cell-based; conditions: Homo sapiens
Thoracic aorta = assay: Antiangiogenic activity in Sprague-Dawley rat thoracic aorta ring assessed as inhibition of microvessel outgrowth at 0.33 uM measured on day 6 by inverse microscopic analysis; assay type: functional, tissue-based
Procedure, shortened: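 Aortas from 6-week Sprague Dawley rats taken under ether anesthesia, rinsed in serum-free M199 and cut into 1-mm rings. Rings embedded in Matrigel and held 1 h at 37 °C. Serum-free M199, with or without 20% FBS, then added with test agents at various concentrations. Sprouting imaged by inverted microscope on day 6.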

SMILES | inhibition at 10 µM (HUVEC [2]) | inhibition at 100 µM (HUVEC [3]) | also measured
COC(=O)Nc1nc2cc(C(=O)c3cccs3)ccc2[nH]1 |  |  | inhibition (Tubulin (Bos taurus) [1]): Active
Cc1cc2nc(-c3cscn3)[nH]c2cc1C | 0% | 0% | 
CC[C@]1(O)C[C@@H]2CN(CCc3c([nH]c4ccccc34)[C@@](C(=O)OC)(c3cc4c(cc3OC)N(C)[C@H]3[C@@](O)(C(=O)OC)[C@H](OC(C)=O)[C@]5(CC)C=CCN6CC[C@]43[C@@H]65)C2)C1 |  |  | inhibition (A549 [4]): Active
CC(=O)O[C@H]1C(=O)[C@@]2(C)[C@H]([C@H](OC(=O)c3ccccc3)[C@]3(O)C[C@H](OC(=O)[C@H](O)[C@@H](NC(=O)c4ccccc4)c4ccccc4)C(C)=C1C3(C)C)[C@]1(OC(C)=O)CO[C@@H]1C[C@@H]2O |  |  | inhibition (Tubulin (Bos taurus) [5]): inactive
c1ccc2cc3[nH]c(-c4cscn4)nc3cc2c1 | 2% | 59% | 
Clc1ccc2[nH]c(-c3cscn3)nc2c1 | 7% | 53% | 
O=C(c1ccccc1)c1ccc2[nH]c(-c3cscn3)nc2c1 |  |  | inhibition (Tubulin (Bos taurus) [6]): tde
Cc1ccc2nc(-c3ccccn3)[nH]c2c1 | 7% | 10% | 
c1ccc2[nH]cnc2c1 [BENZIMIDAZOLE] | 0% | 11% | IC50 (HUVEC [7]): > 100 µM; IC50 (HCT-116): > 100 µM; IC50 (HepG2): > 100 µM; IC50 (A549 [8]): > 100 µM; inhibition (A549 [9]): Active; IC50 (HUVEC [10]): > 250 µM
CCN(CC)CCNC(=O)c1c(C)[nH]c(/C=C2\C(=O)Nc3ccc(F)cc32)c1C |  |  | inhibition (HUVEC [11]): Active; inhibition (Thoracic aorta): Active
c1cc2[nH]c(-c3cscn3)nc2cn1 | 8% | 0% | 
O=C(Nc1scnc1-c1nc2ccccc2[nH]1)NC1CC1 |  |  | inhibition (Tubulin (Bos taurus) [6]): tde
c1ccc(Cn2c(-c3ccccc3)nc3ccccc32)cc1 | 7% | 38% | 
